Measurements taken from ChEMBL document CHEMBL1152466, “Hepatitis B virus e antigen loss during adefovir dipivoxil therapy is associated with enhanced virus-specific CD4+ T-cell reactivity” (2008).
Calls of active or inactive are those of the source.

What was measured:
PBMC [1] = assay: Increase in HBV-specific IL12p70 level in HBcAg-stimulated human PBMC at 10 to 30 mg per day by ELISA; type: functional, cell-based
Hepatitis B virus [2] = assay: Antiviral activity against HBV infected patients assessed as ALT level at 10 to 30 mg per day after 48 weeks […]; type: functional
Hepatitis B virus [3] = assay: Antiviral activity against HBV infected in human assessed as reduction in serum viral DNA level at 10 to 30 mg per day after 48 weeks; type: functional
Homo sapiens [4] = species on record: Homo sapiens; assay: Increase in HBV-specific IFN-gamma-producing CD4+ cell proliferation in patients with […] chronic hepatitis B assessed as [3H]thymidine incorporation after 16 weeks by beta counting relative to baseline; type: functional, organism-based
How it was run: (§1)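 Freshly isolated patient PBMC (density gradient) at 2 × 10⁶/ml in RPMI with 10% human AB serum. rHBcAg (1 μg/ml) was added to quadruplicate wells, with tetanus toxoid (0.5 μg/ml) and phytohemagglutinin (1 μg/ml) as controls. After 6 days, 0.5 μCi/well [³H]thymidine pulse and beta counting. Stimulation index = mean cpm antigen/medium. The positive cutoff was mean + 3 SD of 15–20 controls per center.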

Homo sapiens [5] = species on record: Homo sapiens; assay: Increase in HBV-specific IFN-gamma-producing CD4+ cell proliferation in patients with […] chronic hepatitis B assessed as [3H]thymidine incorporation after 40 weeks by beta counting relative to baseline; type: functional, organism-based; how it was run: as §1
Homo sapiens [6] = species on record: Homo sapiens; assay: Increase in HBV-specific IFN-gamma-producing CD4+ cell proliferation in patients with […] chronic hepatitis B assessed as [3H]thymidine incorporation after 48 weeks by beta counting relative to baseline; type: functional, organism-based; how it was run: as §1
Homo sapiens [7] = species on record: Homo sapiens; assay: Increase in HBV-specific IFN-gamma-producing CD4+ cell proliferation in patients with […] chronic hepatitis B assessed as [3H]thymidine incorporation by beta counting relative to baseline; type: functional; how it was run: as §1
PBMC [8] = assay: Increase in HBV-specific IFN-gamma production in HBcAg-stimulated human PBMC assessed as INFgamma production index at 10 to 30 mg per day after 4 weeks […]; type: functional
How it was run: (§2)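 PBMC at 3 × 10⁶/ml in RPMI with 10% human AB serum, cultured in quadruplicate for 6 days with or without rHBcAg (1 μg/ml). IFN-γ in cell-free supernatants (kept at −20°C) was measured by ELISA. Index = mean pg/ml IFN-γ of the four HBcAg-stimulated replicates divided by that of medium-only cultures, calculated at each protocol time point.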

PBMC [9] = assay: Increase in HBV-specific IFN-gamma production in HBcAg-stimulated human PBMC assessed as INFgamma production index at 10 to 30 mg per day after 8 weeks by […]; type: functional; how it was run: as §2
PBMC [10] = assay: Increase in HBV-specific IFN-gamma production in HBcAg-stimulated human PBMC assessed as INFgamma production index at 10 to 30 mg per day after 16 weeks […]; type: functional; how it was run: as §2
PBMC [11] = assay: Increase in HBV-specific IFN-gamma production in HBcAg-stimulated human PBMC assessed as INFgamma production index at 10 to 30 mg per day after 24 weeks by […]; type: functional; how it was run: as §2
PBMC [12] = assay: Increase in HBV-specific IFN-gamma production in HBcAg-stimulated human PBMC assessed as INFgamma production index at 10 to 30 mg per day after 40 weeks by […]; type: functional; how it was run: as §2
PBMC [13] = assay: Increase in HBV-specific IFN-gamma production in HBcAg-stimulated human PBMC assessed as INFgamma production index at 10 to 30 mg per day after 48 weeks by […]; type: functional; how it was run: as §2
PBMC [14] = assay: Increase in HBV-specific IL8 in HBcAg-stimulated human PBMC at 10 to 30 mg per day by ELISA; type: functional, cell-based
PBMC [15] = assay: Increase in HBV-specific IP10 in HBcAg-stimulated human PBMC at 10 to 30 mg per day by ELISA; type: functional, cell-based
PBMC [16] = assay: Increase in HBV-specific Fas ligand level in HBcAg-stimulated human PBMC at 10 to 30 mg per day by ELISA; type: functional, cell-based
PBMC [17] = assay: Increase in HBV-specific IL2 level in HBcAg-stimulated human PBMC at 10 to 30 mg per day by ELISA; type: functional, cell-based
PBMC [18] = assay: Increase in HBV-specific IL5 level in HBcAg-stimulated human PBMC at 10 to 30 mg per day by ELISA; type: functional, cell-based
Homo sapiens [19] = species on record: Homo sapiens; assay: Serum IL10 level in human at baseline at 10 to 30 mg per day by cytometric bead array

## CC(C)(C)C(=O)OCOP(=O)(COCCn1cnc2c(N)ncnc21)OCOC(=O)C(C)(C)C [ADEFOVIR DIPIVOXIL]
PBMC [1]
  Activity: inactive
Hepatitis B virus [2]
  Activity: 35 IU/ml
Hepatitis B virus [3]
  Activity: -5.3 log10CFU/ml
Homo sapiens [4]
  Activity: Active
Homo sapiens [5]
  Activity: Active
Homo sapiens [6]
  Activity: Active
Homo sapiens [7]
  Activity: 15%
PBMC [8]
  Activity: 58.9
PBMC [9]
  Activity: 184.3
PBMC [10]
  Activity: 63.9
PBMC [11]
  Activity: 26.3
PBMC [12]
  Activity: 61.5
PBMC [13]
  Activity: 18
PBMC [14]
  Activity: Active
PBMC [15]
  Activity: Active
PBMC [16]
  Activity: inactive
PBMC [17]
  Activity: inactive
PBMC [18]
  Activity: inactive
Homo sapiens [19]
  Activity: 32 pg/mL
